For experiment [1], the target named is Sodium- and chloride-dependent GABA transporter 1 (Mus musculus, UniProt P31648). The experiment in a line: Inhibition of GAT1 in mouse D8 cells assessed as [3H]GABA transport by liquid scintillation counting. It counts as cell-based. In outline:
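D8 cells expressing mouse GAT-1 were grown in RPMI 1640 with 10% FBS to near confluence (about 60,000 cells/well), rinsed with PBS and preincubated 10 min at room temperature in HBSS. [3H]GABA was added (151 nM final) for 20 min at room temperature. Uptake was stopped by aspiration and three rapid cold-PBS washes, and cells were lysed in 2 N NaOH. Uptake was counted by scintillation, giving IC50.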

A further experiment concerns the target T1, GABA transporter 3 (Mus musculus, UniProt P31649).
T1 sequence (P31649 whole entry): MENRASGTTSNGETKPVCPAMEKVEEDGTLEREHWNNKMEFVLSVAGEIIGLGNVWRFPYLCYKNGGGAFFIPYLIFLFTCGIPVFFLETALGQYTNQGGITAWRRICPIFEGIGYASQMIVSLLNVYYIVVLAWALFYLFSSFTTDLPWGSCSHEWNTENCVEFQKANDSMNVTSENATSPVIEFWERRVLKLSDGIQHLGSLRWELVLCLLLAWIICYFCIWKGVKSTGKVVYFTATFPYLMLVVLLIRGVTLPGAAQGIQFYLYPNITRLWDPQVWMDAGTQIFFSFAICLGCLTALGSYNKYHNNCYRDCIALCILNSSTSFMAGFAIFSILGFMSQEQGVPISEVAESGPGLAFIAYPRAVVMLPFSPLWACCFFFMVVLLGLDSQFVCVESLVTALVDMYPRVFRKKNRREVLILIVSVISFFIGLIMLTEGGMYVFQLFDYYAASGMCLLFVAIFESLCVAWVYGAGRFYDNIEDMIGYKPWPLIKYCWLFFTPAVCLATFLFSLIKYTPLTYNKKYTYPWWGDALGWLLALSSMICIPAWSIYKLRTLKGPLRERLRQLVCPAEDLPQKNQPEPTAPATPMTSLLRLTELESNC
As to the kind of experiment: Inhibition of GAT3 in mouse D8 cells assessed as [3H]GABA transport by liquid scintillation counting. It counts as cell-based.

This passage reports IC50 results from ChEMBL document CHEMBL1152571, “Synthesis and biological evaluation of 4-fluoroproline and 4-fluoropyrrolidine-2-acetic acid derivatives as new GABA uptake inhibitors” (Bioorg Med Chem, 2009).

The IC50 is the concentration needed to halve the response being measured.

As for `Cc1ccsc1C(=CCCN1C[C@@H](O)C[C@H]1CC(=O)O)c1sccc1C`, the half-maximal inhibitory concentration (IC50) in experiment [1] amounted to 5.14 µM.
On to `O=C(O)C[C@@H]1C[C@@H](O)CN1CCC=C(c1ccccc1)c1ccccc1`, for which the IC50 is 3.29 µM in experiment [1] and over 100 µM at GABA transporter 3.
`Cc1ccsc1C(=CCCN1C[C@@H](F)C[C@H]1C(=O)O)c1sccc1C`: the IC50 in experiment [1] turned out to be 18 µM.
On the same count and under the same terms, under `O=C(O)C[C@@H]1C[C@H](O)CN1CCC=C(c1ccccc1)c1ccccc1` stands 4.92 µM.
With `O=C(O)[C@@H]1CCCN1CCC=C(c1ccccc1)c1ccccc1`, the figures for the IC50 (in experiment [1]; on GABA transporter 3) were 2.56 µM and 309 µM, respectively.
For `O=C(O)C[C@@H]1CCCN1CCC=C(c1ccccc1)c1ccccc1`, in that order: 0.4 µM and 64.8 µM.
For `O=C(O)[C@@H]1C[C@@H](O)CN1CCC=C(c1ccccc1)c1ccccc1` the same measures were 79.6 µM and over 100 µM.
`O=C(O)[C@@H]1C[C@@H](F)CN1CCC=C(c1ccccc1)c1ccccc1`: the IC50 in experiment [1] came out at 67.4 µM.
Same read-out and setting: under `O=C(O)C[C@H]1C[C@@H](F)CN1CCC=C(c1ccccc1)c1ccccc1` stands 3.96 µM; under `Cc1ccsc1C(=CCCN1C[C@@H](F)C[C@@H]1CC(=O)O)c1sccc1C`, 4.94 µM.
Consider `O=C(O)[C@@H]1C[C@H](F)CN1CCC=C(c1ccccc1)c1ccccc1`, for which the IC50 in experiment [1] is over 100 µM.
On the same count and under the same terms, under `Cc1ccsc1C(=CCCN1C[C@H](F)C[C@@H]1CC(=O)O)c1sccc1C` stands 2.97 µM.
As to `Cc1ccsc1C(=CCCN1CCC[C@H]1CC(=O)O)c1sccc1C`, the IC50 in experiment [1] was 0.34 µM; on GABA transporter 3, 26.6 µM.
As for `Cc1ccsc1C(=CCCN1CCC[C@H]1C(=O)O)c1sccc1C`, the IC50 in experiment [1] was found to be 0.65 µM.
Take `Cc1ccsc1C(=CCCN1C[C@H](O)C[C@H]1CC(=O)O)c1sccc1C`: the IC50 is 3.15 µM in experiment [1] and over 100 µM at GABA transporter 3.
For `Cc1ccsc1C(=CCCN1C[C@H](F)C[C@H]1C(=O)O)c1sccc1C`, in experiment [1], the IC50 turned out to be 12.8 µM.
For the molecule `O=C(O)C[C@H]1C[C@H](F)CN1CCC=C(c1ccccc1)c1ccccc1`, the IC50 in experiment [1] came out at 5.81 µM.
On the same count and under the same terms, then `Cc1ccsc1C(=CCCN1CCC[C@@H](C(=O)O)C1)c1sccc1C` [TIAGABINE], with 0.191 µM.
